Assay outcomes: PubChem BioAssay, several laboratories
A selection: hits, their analogues and other compounds. The true share with any hit is near 1.6%.
SUMO1 PPI mod: modulators of SUMO1 protein-protein interactions, primary screen, biochemical, uHTS; SUMO1 binding to a labelled peptide, TR-FRET, 1 h; 0.33% of 360,000 active; inhibition, % at 20 µM; in the data active means inhibition above about 37%
Scp1 inh: Scp-1 phosphatase inhibitors, primary screen, biochemical, colorimetric, uHTS | Carboxy-terminal domain RNA polymerase II polypeptide A small phosphatase 1 (Homo … | Recombinant Scp1, phosphopeptide, malachite green phosphate absorbance | inhibition, % at 20 µM | 0.88% of 340,000 active | AID 493091, 2011;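 active means inhibition above about 50% at 20 µM, limit read from the data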;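 further: plate controls were DMSO wells with enzyme for no effect and wells lacking enzyme for full effect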
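Test system – truncated SCP-1 phosphatase (76-261aa) · Reagent – Phosphorylated 17-residue peptide substrate · Incubation – 45 min room-temperature reaction, 5 min colour, 30 min stabiliser · Detection – colorimetric phosphate reagent with accelerator and stabiliser, absorbance at 630 nm · Measure – % inhibition at 20 µM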
LMPTP block: LMPTP phosphatase inhibitors, primary screen, biochemical, fluorescence intensity, uHTS. inhibition, % at 20 µM. Low molecular weight phosphotyrosine protein phosphatase (Homo sapiens), P24666. recombinant LMPTP-A, OMFP fluorogenic substrate. 0.22% of 360,000 active. AID 651560, 2012;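 active means compounds that cut the enzyme signal by at least half of the control window in the single-dose screen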;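 further: plate controls were DMSO wells with enzyme plus substrate for no effect and substrate without enzyme for full effect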
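Assay system: LMPTP-A, protein tyrosine phosphatase of low molecular weight / Medium: pH 6.0 Bis-Tris buffer with DTT and Triton X-100 / Schedule: 50 min enzyme reaction at room temperature, protected from light / Measured by: endpoint fluorescence intensity from OMFP dephosphorylation / Read-out basis: % inhibition relative to no-enzyme and uninhibited control wells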
STEP block: STEP phosphatase inhibitors, primary screen, biochemical, fluorescence intensity, uHTS; Tyrosine-protein phosphatase non-receptor type 5 (Homo sapiens), P54829; recombinant STEP, OMFP fluorogenic substrate; inhibition, % at 20 µM; 0.25% of 360,000 active; AID 588621, 2011;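 active means inhibition at 20 µM, scaled per plate between control wells, above about 37%, limit read from the data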;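 further: 0% = DMSO with enzyme and substrate and 100% = substrate only without enzyme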
Target sequence (P54829 whole entry, looked up): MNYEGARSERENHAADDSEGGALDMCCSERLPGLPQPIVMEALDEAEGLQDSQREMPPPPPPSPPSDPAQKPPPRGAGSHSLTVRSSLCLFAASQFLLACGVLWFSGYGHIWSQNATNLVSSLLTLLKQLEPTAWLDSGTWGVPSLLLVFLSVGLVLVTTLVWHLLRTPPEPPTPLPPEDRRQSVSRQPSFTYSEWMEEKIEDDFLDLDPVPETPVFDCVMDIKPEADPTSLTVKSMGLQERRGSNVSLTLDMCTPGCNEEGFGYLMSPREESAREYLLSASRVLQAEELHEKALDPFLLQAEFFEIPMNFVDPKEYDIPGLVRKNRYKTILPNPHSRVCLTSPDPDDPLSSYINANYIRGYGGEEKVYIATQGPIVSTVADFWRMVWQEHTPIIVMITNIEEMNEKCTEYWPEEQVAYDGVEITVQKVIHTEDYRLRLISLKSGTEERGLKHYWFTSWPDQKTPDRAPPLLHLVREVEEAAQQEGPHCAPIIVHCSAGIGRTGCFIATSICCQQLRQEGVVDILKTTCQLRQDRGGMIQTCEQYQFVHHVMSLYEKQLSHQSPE
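Also added – OMFP at 25 µM · Test system – STEP tyrosine phosphatase · Technique – FITC-channel fluorescence of OMFP product · Schedule – 20 min at room temperature, dark · Evaluation – control-normalized % inhibition with plate pattern correction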
DNMT1 block: human DNMT1 methyltransferase inhibitors, primary screen, biochemical, molecular beacon, fluorescence, HinP1I cleavage, uHTS | inhibition (reported as % activation of signal), % at 10 µM | DNA (cytosine-5)-methyltransferase 1 (Homo sapiens), P26358 | AID 588458, 2011 | 0.83% of 360,000 active; in the data active means inhibition above about 50%
CFTR F508del cor: F508del CFTR correction, initial screen, CFBE line, single point; CFBE cells, YFP halide quenching; stimulated with forskolin plus potentiator P3; % fluorescence drop versus neutral controls; activity (quench increase), % at 7.58 µM; 0.36% of 350,000 active; AID 720511, 2013;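 active means mean added fluorescence quench of at least 8% versus neutral control, with both replicates also reaching 8%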;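 further: cells transiently co-express mutant CFTR-F508del with the halide-sensitive YFP; corrector assay measuring rescue of mutant channel to the surface after 24 h compound exposure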
Scp-1 conf: Scp-1 phosphatase inhibitors, retest, confirmation, biochemical, colorimetric, single concentration; inhibition, % at 20 µM; AID 540281, 2011; 61% of 2,500 active; shares compounds with Scp1 inh; recombinant SCP-1 catalytic domain, phosphate release, malachite green absorbance;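 further: plate controls were DMSO with enzyme for no effect and buffer wells lacking enzyme for full effect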
Scp-1 MG ctr: colorimetric readout interference by compounds, confirmation, artefact control for Scp-1 inhibitor project, biochemical, single concentration. shares compounds with Scp1 inh. apparent inhibition (interference), % at 20 µM. 2,500 tested, under 10 active. AID 540313, 2011. Colorimetric interference counterscreen, malachite green absorbance 630 nm;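 further: compounds added after enzyme reaction finished so only phosphate colour detection is probed; plate controls were DMSO wells with completed Scp-1 reaction for no effect and substrate wells lacking enzyme for full effect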
Scp-1 Tm shift: Scp-1 binding by thermal shift, confirmation, orthogonal assay for Scp-1 inhibitor project, biophysical, differential scanning fluorimetry | shares compounds with Scp1 inh | Recombinant SCP1, Sypro Orange thermal shift Tm | thermal shift relative to vanadate control, % at 40 µM | 25% of 1,500 active | AID 540329, 2011;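 active means substances whose mean melting-temperature shift, as a percentage of the reference inhibitor's shift, reaches about 5.3%, limit read from the data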;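 further: 0% = Tm of DMSO wells and 100% = Tm with sodium orthovanadate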
DNMT1 interf DR: spectral interference with molecular beacon fluorescence, dose response, artefact control for DNMT1 inhibitor project, biochemical, fluorescent molecular beacon; 200 tested, under 10 active; IC50, µM; shares compounds with DNMT1 block; spectral interference counter-screen; call rule not given here
DNMT1 confirm: DNMT1 methyltransferase inhibitor retest, confirmation, biochemical, molecular beacon, fluorescence, single concentration; shares compounds with DNMT1 block; DNMT1 molecular beacon HinP1I cleavage; inhibition, % at 10 µM; 8% of 2,300 active; AID 602385, 2012;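 active means average inhibition of at least 30% in the single-concentration confirmation test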
DNMT1 interf: counter-screen for DNMT1 inhibitors: spectral interference; shares compounds with DNMT1 block; 1% of 2,300 active; AID 602387; DNMT1 molecular beacon spectral interference counterscreen, fluorescence 485/520; activation (fluorescence interference), % at 10 µM;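 active means activation of at least 30% at 10 µM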;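 further: DNMT1 catalytic domain with a HinP1I cleavage step and a FAM/dabcyl DNA beacon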
* = called active by the depositor; . = no result given.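 How the source made its calls, unless noted: active means inhibition of at least 30% at 20 µM; inactive means the rest.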

SMILES	SUMO1 PPI mod	Scp1 inh	LMPTP block	STEP block	DNMT1 block	CFTR F508del cor	Scp-1 conf	Scp-1 MG ctr	Scp-1 Tm shift	DNMT1 confirm	DNMT1 interf	others
Cc1cccc(C(=O)OCC(=O)c2ccc(CC(=O)N3CCOCC3)s2)c1C	-14	85*	5	3	50*	2	60*	-19	4	4	5
CC1=NN(c2ccc(Cl)c(C(=O)O)c2)C(=O)C1	41*	75*	8	9	68*	.	53*	-8	9.5*	8	1
O=C(N/N=C/c1ccc2c(c1)OCO2)c1cc(-c2ccco2)nc2ccccc12	10	67*	12	5	72*	2	46*	-15	5	5	1
CCOC(=O)c1c(NC(=O)C(=O)N/N=C/c2ccccc2OC)sc2c1CCCCC2	1	-3	0	-2	1	.	.	.	.	.	.
CSC1=N/C(=C\c2ccc(Br)o2)C(=O)S1	14	84*	24	23	101*	.	53*	-22	5	-2	0
O=C(CSc1n[nH]c(-c2ccccc2)n1)NC(=O)NCc1ccco1	14	68*	17	6	65*	-1	55*	-11	1	2	1
CCCCNC(=O)c1onc(CSc2ccccc2F)c1C(=O)O	2	-11	-2	-1	3	-2	.	.	.	.	.
Cc1ccccc1CSCC(=O)NC(=O)NCc1ccco1	6	56*	12	7	76*	2	73*	-7	-15	0	5
Cc1ccc(NC(=O)CCc2nc3sc4c(c3c(=O)[nH]2)CCCC4)nc1	21	62*	6	3	50*	.	66*	-11	9.0*	4	3
CCCN1C[C@@H](C)[C@@H](OC)CN(C)C(=O)c2cc(NC(=O)NC3CCCCC3)ccc2OC[C@@H]1C	.	.	.	.	.	-1	.	.	.	.	.
NS(=O)(=O)c1ccc(CNC(=O)Cc2cccs2)cc1	2	83*	50*	3	52*	3	48*	-19	6.9*	5	1
CO[C@H]1CN(C)C(=O)c2cc(NS(=O)(=O)c3ccc(Cl)cc3)ccc2OC[C@H](C)NC[C@@H]1C	.	.	.	.	.	-2	.	.	.	.	.
N=C1S/C(=C\c2ccccc2F)C(=O)N1c1ccc(F)cc1	-3	87*	38	18	60*	-3	-6	-9	.	3	-1
O=C(Cc1cccs1)Nc1ccc(S(=O)(=O)N2CCCCC2)cc1	2	89*	18	4	57*	.	64*	-20	6.6*	8	4
